# Reference: ChEMBL document CHEMBL4219066, “Identification and Mitigation of Reactive Metabolites of 2-Aminoimidazole-Containing Microsomal Prostaglandin E Synthase-1 Inhibitors Terminated Due to Clinical Drug-Induced Liver Injury” (J Med Chem, 2018)
# Assays:
# [1] = Drug level in rat hepatocytes treated with 2-(Difluoromethyl)-N-(4-methyl-5-(4-(trifluoromethyl)-phenyl)-1H-imidazol-2-yl)-5-(pivalamidomethyl)nicotinamide at 2 uM after 4 hrs by LC-MS/MS analysis; type: ADME, cell-based, Hepatocyte
# [2] = Drug level in dog hepatocytes treated with 2-(Difluoromethyl)-N-(4-methyl-5-(4-(trifluoromethyl)-phenyl)-1H-imidazol-2-yl)-5-(pivalamidomethyl)nicotinamide at 2 uM after 4 hrs by LC-MS/MS analysis; type: ADME, cell-based, Canis lupus familiaris, Hepatocyte
# [3] = Drug level in human hepatocytes treated with 2-(Difluoromethyl)-N-(4-methyl-5-(4-(trifluoromethyl)-phenyl)-1H-imidazol-2-yl)-5-(pivalamidomethyl)nicotinamide at 2 uM after 4 hrs by LC-MS/MS analysis; type: ADME, cell-based, Hepatocyte
# [4] = Drug level in human hepatocytes treated with 2-Chloro-N-(4-methyl-1H-imidazol-2-yl)-5-(pivalamidomethyl)benzamide at 2 uM after 4 hrs by LC-MS/MS analysis; type: ADME, cell-based, Hepatocyte
# [5] = Drug metabolism in rat hepatocytes assessed as 2-(2-chloro-5-(pivalamidomethyl)benzamido)-1H-imidazole-4-carboxylic acid formation at 2 uM after 4 hrs by LC-MS/MS analysis; type: ADME, cell-based, Hepatocyte
# [6] = Drug metabolism in human hepatocytes assessed as 2-(2-chloro-5-(pivalamidomethyl)benzamido)-1H-imidazole-4-carboxylic acid formation at 2 uM after 4 hrs by LC-MS/MS analysis; type: ADME, cell-based, Hepatocyte
# [7] = Drug level in rat hepatocytes treated with 2-Chloro-N-(4-methyl-1H-imidazol-2-yl)-5-(pivalamidomethyl)benzamide at 2 uM after 4 hrs by LC-MS/MS analysis; type: ADME, cell-based, Hepatocyte
# [8] = Drug level in human liver microsomes treated with 2-Chloro-N-(4-methyl-1H-imidazol-2-yl)-5-(pivalamidomethyl)benzamide at 2 uM after 0.5 hrs in presence of 1:1 ratio of unlabeled GSH and [glycine 13C2,15N]-labelled GSH by HPLC-MS analysis; type: ADME, microsome
# In short: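 Glutathione-trapping incubation in human liver microsomes fortified with GSH to capture reactive intermediates. Metabolites and GSH adducts were identified by MS.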
# [9] = Drug metabolism in rat hepatocytes assessed as 2-amino-5-((R)-1-(carboxymethylamino)-3-((2-(2-chloro-5-(pivalamidomethyl)benzamido)-1H-imidazol-5-yl)disulfanyl)-1-oxopropan-2-ylamino)-5-oxopentanoic acid formation at 2 uM after 4 hrs by LC-MS/MS analysis; type: ADME, cell-based, Hepatocyte
# [10] = Drug metabolism in rat hepatocytes assessed as 2-chloro-5-((3-hydroxy-2,2-dimethylpropanamido)methyl)-N-(1H-imidazol-2-yl)benzamide formation at 2 uM after 4 hrs by LC-MS/MS analysis; type: ADME, cell-based, Hepatocyte
# [11] = Drug metabolism in dog hepatocytes assessed as 2-chloro-5-((3-hydroxy-2,2-dimethylpropanamido)methyl)-N-(1H-imidazol-2-yl)benzamide formation at 2 uM after 4 hrs by LC-MS/MS analysis; type: ADME, cell-based, Canis lupus familiaris, Hepatocyte
# [12] = Drug metabolism in human hepatocytes assessed as 2-chloro-5-((3-hydroxy-2,2-dimethylpropanamido)methyl)-N-(1H-imidazol-2-yl)benzamide formation at 2 uM after 4 hrs by LC-MS/MS analysis; type: ADME, cell-based, Hepatocyte
# [13] = Drug metabolism in rat hepatocytes assessed as 2-chloro-N-(4,5-dihydroxy-4,5-dihydro-1H-imidazol-2-yl)-5-(pivalamidomethyl)benzamide formation at 2 uM after 4 hrs by LC-MS/MS analysis; type: ADME, cell-based, Hepatocyte
# [14] = Drug metabolism in dog hepatocytes assessed as 2-chloro-N-(4,5-dihydroxy-4,5-dihydro-1H-imidazol-2-yl)-5-(pivalamidomethyl)benzamide formation at 2 uM after 4 hrs by LC-MS/MS analysis; type: ADME, cell-based, Canis lupus familiaris, Hepatocyte
# [15] = Drug metabolism in human hepatocytes assessed as 2-chloro-N-(4,5-dihydroxy-4,5-dihydro-1H-imidazol-2-yl)-5-(pivalamidomethyl)benzamide formation at 2 uM after 4 hrs by LC-MS/MS analysis; type: ADME, cell-based, Hepatocyte
# [16] = Drug metabolism in rat hepatocytes assessed as 2-chloro-N-(4-hydroxy-1H-imidazol-2-yl)-5-(pivalamidomethyl)benzamide formation at 2 uM after 4 hrs by LC-MS/MS analysis; type: ADME, cell-based, Hepatocyte
# [17] = Drug metabolism in dog hepatocytes assessed as 2-chloro-N-(4-hydroxy-1H-imidazol-2-yl)-5-(pivalamidomethyl)benzamide formation at 2 uM after 4 hrs by LC-MS/MS analysis; type: ADME, cell-based, Canis lupus familiaris, Hepatocyte
# [18] = Drug metabolism in human hepatocytes assessed as 2-chloro-N-(4-hydroxy-1H-imidazol-2-yl)-5-(pivalamidomethyl)benzamide formation at 2 uM after 4 hrs by LC-MS/MS analysis; type: ADME, cell-based, Hepatocyte
# [19] = Drug metabolism in dog hepatocytes assessed as N-carbamimidoyl-2-chloro-5-(pivalamidomethyl)benzamide formation at 2 uM after 4 hrs by LC-MS/MS analysis; type: ADME, cell-based, Canis lupus familiaris, Hepatocyte
# [20] = Drug metabolism in Sprague-Dawley rat plasma assessed as 2-chloro-5-((3-hydroxy-2,2-dimethylpropanamido)methyl)-N-(1H-imidazol-2-yl)benzamide formation at 1000 mg/kg, po measured after 2 hrs post dose by LC/MS analysis; type: ADME, organism-based; settings: in vivo
# [21] = Drug metabolism in Beagle dog plasma assessed as 2-chloro-5-((3-hydroxy-2,2-dimethylpropanamido)methyl)-N-(1H-imidazol-2-yl)benzamide formation at 300 to 600 mg/kg, po measured after 2 hrs post dose by LC/MS analysis; type: ADME, organism-based, Canis lupus familiaris; settings: in vivo
# [22] = In vivo drug metabolism in human plasma assessed as 2-chloro-5-((3-hydroxy-2,2-dimethylpropanamido)methyl)-N-(1H-imidazol-2-yl)benzamide formation HPLC-MS analysis; type: ADME, organism-based
# [23] = Drug metabolism in Sprague-Dawley rat plasma assessed as 2-chloro-N-(4,5-dihydroxy-4,5-dihydro-1H-imidazol-2-yl)-5-(pivalamidomethyl)benzamide formation at 1000 mg/kg, po measured after 2 hrs post dose by LC/MS analysis; type: ADME, organism-based; settings: in vivo
# [24] = Drug metabolism in Beagle dog plasma assessed as 2-chloro-N-(4,5-dihydroxy-4,5-dihydro-1H-imidazol-2-yl)-5-(pivalamidomethyl)benzamide formation at 300 to 600 mg/kg, po measured after 2 hrs post dose by LC/MS analysis; type: ADME, organism-based, Canis lupus familiaris; settings: in vivo
# [25] = Drug metabolism in Sprague-Dawley rat plasma assessed as 2-chloro-N-(4-hydroxy-1H-imidazol-2-yl)-5-(pivalamidomethyl)benzamide formation at 1000 mg/kg, po measured after 2 hrs post dose by LC/MS analysis; type: ADME, organism-based; settings: in vivo
# [26] = Drug metabolism in Beagle dog plasma assessed as 2-chloro-N-(4-hydroxy-1H-imidazol-2-yl)-5-(pivalamidomethyl)benzamide formation at 300 to 600 mg/kg, po measured after 2 hrs post dose by LC/MS analysis; type: ADME, organism-based, Canis lupus familiaris; settings: in vivo
# [27] = In vivo drug metabolism in human plasma assessed as 2-chloro-N-(4-hydroxy-1H-imidazol-2-yl)-5-(pivalamidomethyl)benzamide formation HPLC-MS analysis; type: ADME, organism-based
# [28] = Drug metabolism in Sprague-Dawley rat plasma assessed as N-carbamimidoyl-2-chloro-5-(pivalamidomethyl)benzamide formation at 1000 mg/kg, po measured after 2 hrs post dose by LC/MS analysis; type: ADME, organism-based; settings: in vivo
# [29] = Drug metabolism in Beagle dog plasma assessed as N-carbamimidoyl-2-chloro-5-(pivalamidomethyl)benzamide formation at 300 to 600 mg/kg, po measured after 2 hrs post dose by LC/MS analysis; type: ADME, organism-based, Canis lupus familiaris; settings: in vivo
# [30] = In vivo drug metabolism in human plasma assessed as N-carbamimidoyl-2-chloro-5-(pivalamidomethyl)benzamide formation by HPLC-MS analysis; type: ADME, organism-based
# [31] = Drug metabolism in Sprague-Dawley rat plasma assessed as 2-chloro-5-(pivalamidomethyl)benzoic acid formation at 1000 mg/kg, po measured after 2 hrs post dose by LC/MS analysis; type: ADME, organism-based; settings: in vivo
# [32] = Drug metabolism in Beagle dog plasma assessed as 2-chloro-5-(pivalamidomethyl)benzoic acid formation at 300 to 600 mg/kg, po measured after 2 hrs post dose by LC/MS analysis; type: ADME, organism-based, Canis lupus familiaris; settings: in vivo
# [33] = Drug metabolism in Sprague-Dawley rat plasma assessed as 5-(aminomethyl)-2-chloro-N-(1H-imidazol-2-yl)benzamide formation at 1000 mg/kg, po measured after 2 hrs post dose by LC/MS analysis; type: ADME, organism-based; settings: in vivo
# [34] = Drug metabolism in Beagle dog plasma assessed as 5-(aminomethyl)-2-chloro-N-(1H-imidazol-2-yl)benzamide formation at 300 to 600 mg/kg, po measured after 2 hrs post dose by LC/MS analysis; type: ADME, organism-based, Canis lupus familiaris; settings: in vivo
# [35] = In vivo drug metabolism in human urine assessed as 2-chloro-5-((3-hydroxy-2,2-dimethylpropanamido)methyl)-N-(1H-imidazol-2-yl)benzamide formation by HPLC-MS analysis; type: ADME, organism-based
# [36] = In vivo drug metabolism in human urine assessed as 2-chloro-N-(4,5-dihydroxy-4,5-dihydro-1H-imidazol-2-yl)-5-(pivalamidomethyl)benzamide formation by HPLC-MS analysis; type: ADME, organism-based
# [37] = In vivo drug metabolism in human urine assessed as 2-chloro-N-(4-hydroxy-1H-imidazol-2-yl)-5-(pivalamidomethyl)benzamide formation by HPLC-MS analysis; type: ADME, organism-based
# [38] = In vivo drug metabolism in human urine assessed as N-carbamimidoyl-2-chloro-5-(pivalamidomethyl)benzamide formation by HPLC-MS analysis; type: ADME, organism-based
# [39] = In vivo drug metabolism in human urine assessed as N-carbamimidoyl-2-chloro-5-((3-hydroxy-2,2-dimethylpropanamido)methyl)benzamide formation by HPLC-MS analysis; type: ADME, organism-based
# [40] = In vivo drug metabolism in human urine assessed as (R)-2-amino-3-((2-(2-chloro-5-(pivalamidomethyl)benzamido)-1H-imidazol-5-yl)disulfanyl)propanoic acid formation by HPLC-MS analysis; type: ADME, organism-based
# [41] = Drug metabolism in rat hepatocytes assessed as N-(6-oxa-2,4-diazabicyclo[3.1.0]hex-3-en-3-yl)-2-chloro-5-(pivalamidomethyl)benzamide formation at 2 uM after 4 hrs by LC-MS/MS analysis; type: ADME, cell-based, Hepatocyte
# [42] = Drug metabolism in dog hepatocytes assessed as N-(6-oxa-2,4-diazabicyclo[3.1.0]hex-3-en-3-yl)-2-chloro-5-(pivalamidomethyl)benzamide formation at 2 uM after 4 hrs by LC-MS/MS analysis; type: ADME, cell-based, Canis lupus familiaris, Hepatocyte
# [43] = Drug metabolism in human hepatocytes assessed as N-(6-oxa-2,4-diazabicyclo[3.1.0]hex-3-en-3-yl)-2-chloro-5-(pivalamidomethyl)benzamide formation at 2 uM after 4 hrs by LC-MS/MS analysis; type: ADME, cell-based, Hepatocyte
# [44] = Drug metabolism in human liver microsomes assessed as N-(6-oxa-2,4-diazabicyclo[3.1.0]hex-3-en-3-yl)-2-chloro-5-(pivalamidomethyl)benzamide formation at 2 uM in presence of 1:1 ratio of unlabeled GSH and [glycine 13C2,15N]-labelled GSH after 0.5 hrs by HPLC-MS analysis; type: ADME, microsome
# [45] = Drug metabolism in Sprague-Dawley rat plasma assessed as N-(6-oxa-2,4-diazabicyclo[3.1.0]hex-3-en-3-yl)-2-chloro-5-(pivalamidomethyl)benzamide formation at 1000 mg/kg, po measured after 2 hrs post dose by LC/MS analysis; type: ADME, organism-based; settings: in vivo
# [46] = Drug metabolism in Beagle dog plasma assessed as N-(6-oxa-2,4-diazabicyclo[3.1.0]hex-3-en-3-yl)-2-chloro-5-(pivalamidomethyl)benzamide formation at 300 to 600 mg/kg, po measured after 2 hrs post dose by LC/MS analysis; type: ADME, organism-based, Canis lupus familiaris; settings: in vivo
# [47] = In vivo drug metabolism in human plasma assessed as N-(6-oxa-2,4-diazabicyclo[3.1.0]hex-3-en-3-yl)-2-chloro-5-(pivalamidomethyl)benzamide formation HPLC-MS analysis; type: ADME, organism-based
# [48] = In vivo drug metabolism in human urine assessed as N-(6-oxa-2,4-diazabicyclo[3.1.0]hex-3-en-3-yl)-2-chloro-5-(pivalamidomethyl)benzamide formation by HPLC-MS analysis; type: ADME, organism-based
smiles,measurement,setting,value
CC(C)(C)C(=O)NCc1cnc(C(F)F)c(C(=O)NC(=N)N)c1,Drug metabolism,[1],Metabolite_Detected
same,Drug metabolism,[2],Metabolite_Detected
same,Drug metabolism,[3],Metabolite_Detected
CC(C)(C)C(=O)NCc1ccc(Cl)c(C(=O)Nc2nc(CO)c[nH]2)c1,Drug metabolism,[4],Metabolite_Detected
same,Drug metabolism,[5],Metabolite_Detected
same,Drug metabolism,[6],Metabolite_Detected
same,Drug metabolism,[7],Metabolite_Detected
Cc1nc(NC(=O)c2cc(CNC(=O)C(C)(C)CO)cnc2C(F)F)[nH]c1-c1ccc(C(F)(F)F)cc1,Drug metabolism,[1],Metabolite_Detected
same,Drug metabolism,[2],Metabolite_Detected
same,Drug metabolism,[3],Metabolite_Detected
CC(C)(C)C(=O)NCc1ccc(Cl)c(C(=O)Nc2nc(CSC[C@H](N)C(=O)NCC(=O)O)c[nH]2)c1,Drug metabolism,[8],Metabolite_Detected
CC(C)(C)C(=O)NCc1ccc(Cl)c(C(=O)Nc2nc(CSC[C@H](NC(=O)CC[C@H](N)C(=O)O)C(=O)NCC(=O)O)c[nH]2)c1,Drug metabolism,[8],Metabolite_Detected
CC(C)(C)C(=O)NCc1ccc(Cl)c(C(=O)Nc2ncc[nH]2)c1 [LY-3031207],Drug metabolism,[9],Metabolite_Detected
same,Drug metabolism,[10],Metabolite_Detected
same,Drug metabolism,[11],Metabolite_Detected
same,Drug metabolism,[12],Metabolite_Detected
same,Drug metabolism,[13],Metabolite_Detected
same,Drug metabolism,[14],Metabolite_Detected
same,Drug metabolism,[15],Metabolite_Detected
same,Drug metabolism,[16],Metabolite_Detected
same,Drug metabolism,[17],Metabolite_Detected
same,Drug metabolism,[18],Metabolite_Detected
same,Drug metabolism,[19],Metabolite_Detected
same,Drug metabolism,[20],Metabolite_Detected
same,Drug metabolism,[21],Metabolite_Detected
same,Drug metabolism,[22],Metabolite_Detected
same,Drug metabolism,[23],Metabolite_Detected
same,Drug metabolism,[24],Metabolite_Detected
same,Drug metabolism,[25],Metabolite_Detected
same,Drug metabolism,[26],Metabolite_Detected
same,Drug metabolism,[27],Metabolite_Detected
same,Drug metabolism,[28],Metabolite_Detected
same,Drug metabolism,[29],Metabolite_Detected
same,Drug metabolism,[30],Metabolite_Detected
same,Drug metabolism,[31],Metabolite_Detected
same,Drug metabolism,[32],Metabolite_Detected
same,Drug metabolism,[33],Metabolite_Detected
same,Drug metabolism,[34],Metabolite_Detected
same,Drug metabolism,[35],Metabolite_Detected
same,Drug metabolism,[36],Metabolite_Detected
same,Drug metabolism,[37],Metabolite_Detected
same,Drug metabolism,[38],Metabolite_Detected
same,Drug metabolism,[39],Metabolite_Detected
same,Drug metabolism,[40],Metabolite_Detected
same,Drug metabolism,[41],Metabolite_Notdetected
same,Drug metabolism,[42],Metabolite_Notdetected
same,Drug metabolism,[43],Metabolite_Notdetected
same,Drug metabolism,[44],Metabolite_Notdetected
same,Drug metabolism,[45],Metabolite_Notdetected
same,Drug metabolism,[46],Metabolite_Notdetected
same,Drug metabolism,[47],Metabolite_Notdetected
same,Drug metabolism,[48],Metabolite_Notdetected
